Source: ChEMBL document CHEMBL1629633, “Prevalence of sulfonamide resistance genes in bacterial isolates from manured agricultural soils and pig slurry in the United Kingdom” (2009)

Columns and labels:
Assay type in all cases: functional
[1] = Antimicrobial activity against Psychrobacter ikaite isolate C713 harboring sul1 to sul3 genes by agar dilution method
In short: (§1)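 Isolates were recovered from manured clay soil or pig slurry on Iso-Sensitest agar at 28°C. sul genes were detected by PCR, and identity was assigned by ~800 bp 16S rRNA sequencing. MICs and resistance breakpoints were found by agar dilution on Iso-Sensitest agar, with each inoculum (100 μl) adjusted to OD600 0.4.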

Aerococcus viridans [2] = assay: Antimicrobial activity against Aerococcus viridans isolate PGS22 harboring sul1 to sul3 genes by agar dilution method
In short: (§2)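 Agar dilution on Iso-Sensitest agar for MICs and resistance breakpoints. Each isolate's inoculum (100 μl) was adjusted to OD600 0.4. Isolates came from soil cores of a field given pig slurry, or from the pig slurry itself. They were picked from nonselective or antibiotic plates incubated aerobically at 28°C, purified by restreaking, checked for sul genes by PCR and identified by 16S rRNA sequencing.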

[3] = Antimicrobial activity against Psychrobacter sp. DY9-2 isolate C711 harboring sul1 to sul3 genes by agar dilution method; in short: as §1
Enterococcus hirae = assay: Antimicrobial activity against Enterococcus hirae isolate PGS48 harboring sul1 to sul3 genes by agar dilution method; in short: as §2
Acinetobacter lwoffii [4] = assay: Antimicrobial activity against Acinetobacter lwoffii isolate PGS47 harboring sul1 to sul3 genes by agar dilution method; in short: as §2
[5] = Antimicrobial activity against Acinetobacter sp. An9 isolate PGS49 harboring sul1 to sul3 genes by agar dilution method; in short: as §2
Pseudomonas borealis = assay: Antimicrobial activity against Pseudomonas borealis isolate C5 harboring sul1 to sul3 genes by agar dilution method; in short: as §2
Pseudomonas lini = assay: Antimicrobial activity against Pseudomonas lini isolate C701 harboring sul1 to sul3 genes by agar dilution method; in short: as §2
[6] = tested on: Arthrobacter arilaitensis; assay: Antimicrobial activity against Arthrobacter arilaitensis isolate C361 harboring sul1 to sul3 genes by agar dilution method; conditions: Glutamicibacter arilaitensis; in short: as §2
Enterococcus sulfureus = assay: Antimicrobial activity against Enterococcus sulfureus isolate PGS61 harboring sul1 to sul3 genes by agar dilution method; in short: as §2
Acinetobacter lwoffii [7] = assay: Antimicrobial activity against Acinetobacter lwoffii isolate C3 harboring sul1 to sul3 genes by agar dilution method; in short: as §2
Acinetobacter baumannii = assay: Antimicrobial activity against Acinetobacter baumannii isolate C442 harboring sul1 to sul3 genes by agar dilution method; in short: as §2
Providencia stuartii = assay: Antimicrobial activity against Providencia stuartii isolate C167 harboring sul1 to sul3 genes by agar dilution method; in short: as §2
Aerococcus viridans [8] = assay: Antimicrobial activity against Aerococcus viridans isolate PGS21 harboring sul1 to sul3 genes by agar dilution method; in short: as §2
Pseudomonas fluorescens = assay: Antimicrobial activity against Pseudomonas fluorescens isolate C131 harboring sul1 to sul3 genes by agar dilution method; in short: as §2
Bacillus psychrodurans = assay: Antimicrobial activity against Bacillus psychrodurans isolate C328 harboring sul1 to sul3 genes by agar dilution method; conditions: Psychrobacillus psychrodurans; in short: as §2
[9] = tested on: Acinetobacter calcoaceticus; assay: Antimicrobial activity against Acinetobacter calcoaceticus isolate C35 harboring sul1 to sul3 genes by agar dilution method; in short: as §2
Acinetobacter lwoffii [10] = assay: Antimicrobial activity against Acinetobacter lwoffii isolate C141 harboring sul1 to sul3 genes by agar dilution method; in short: as §2
[11] = tested on: Acinetobacter calcoaceticus; assay: Antimicrobial activity against Acinetobacter calcoaceticus isolate C36 harboring sul1 to sul3 genes by agar dilution method; in short: as §2
[12] = tested on: Stenotrophomonas maltophilia; assay: Antimicrobial activity against Stenotrophomonas maltophilia isolate C422 harboring sul1 to sul3 genes by agar dilution method; in short: as §1
[13] = tested on: Psychrobacter frigidicola; assay: Antimicrobial activity against Psychrobacter frigidicola isolate C712 harboring sul1 to sul3 genes by agar dilution method; in short: as §2
[14] = tested on: Acinetobacter rhizosphaerae; assay: Antimicrobial activity against Acinetobacter rhizosphaerae isolate C44 harboring sul1 to sul3 genes by agar dilution method; in short: as §2
Shigella flexneri = assay: Antimicrobial activity against Shigella flexneri isolate C506 harboring sul1 to sul3 genes by agar dilution method; in short: as §1
[15] = Antimicrobial activity against Acinetobacter sp. N2 isolate C439 harboring sul1 to sul3 genes by agar dilution method; in short: as §2
[16] = tested on: Lysinibacillus sphaericus; assay: Antimicrobial activity against Bacillus sphaericus isolate C237 harboring sul1 to sul3 genes by agar dilution method; in short: as §2
Acinetobacter lwoffii [17] = assay: Antimicrobial activity against Acinetobacter lwoffii isolate C37 harboring sul1 to sul3 genes by agar dilution method; in short: as §2
Acinetobacter lwoffii [18] = assay: Antimicrobial activity against Acinetobacter lwoffii isolate C2 harboring sul1 to sul3 genes by agar dilution method; in short: as §2
Acinetobacter lwoffii [19] = assay: Antimicrobial activity against Acinetobacter lwoffii isolate C15 harboring sul1 to sul3 genes by agar dilution method; in short: as §2
Pseudomonas putida = assay: Antimicrobial activity against Pseudomonas putida isolate C231 harboring sul1 to sul3 genes by agar dilution method; in short: as §2
[20] = Antimicrobial activity against Psychrobacter ikaite isolate C410 harboring sul1 to sul3 genes by agar dilution method; in short: as §1
[21] = Antimicrobial activity against Psychrobacter ikaite isolate C20 harboring sul1 to sul3 genes by agar dilution method; in short: as §1

Measured: MIC

Nc1ccc(S(=O)(=O)Nc2ccc(Cl)nn2)cc1 [SULFACHLORPYRIDAZINE]
32 µg/mL: Pseudomonas borealis | Aerococcus viridans [8] | Pseudomonas fluorescens
6 µg/mL: Providencia stuartii | Acinetobacter lwoffii [10]
4 µg/mL: Enterococcus hirae | Enterococcus sulfureus
16 µg/mL: Acinetobacter lwoffii [4] | [5] | [15] | [20]
1 µg/mL: Pseudomonas lini | Acinetobacter lwoffii [7] | [12] | [16]
8 µg/mL: [1] | Aerococcus viridans [2] | [3] | Acinetobacter baumannii | Bacillus psychrodurans | [9] | [11] | [13] | Shigella flexneri | Acinetobacter lwoffii [17] | Pseudomonas putida
5 µg/mL: [6] | [14] | Acinetobacter lwoffii [18] | Acinetobacter lwoffii [19] | [21]
